Tests used:
Type in all cases: in vivo, mouse
[1] = test system: athymic nude mice bearing U87MG human glioma xenografts; assay: SPECT/CT imaging with SPECT quantification of tumor uptake; conditions: U87MG glioma xenograft; ~37 MBq via tail vein; imaging at 60 min p.i.
Outline: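 Imaging dose: ~37 MBq radiotracer (~0.8 µg conjugate) in 0.1 mL saline i.v.; mice imaged under isoflurane. SPECT: multi-pinhole collimator (0.6 mm), 75 projections per 30-min frame, 2 frames. CT: 45 kV, 500 µA, 2° intervals. Tumour ROIs drawn on CT; counts converted to activity via a standard curve from sources of known activity scanned the same way; expressed as %ID/cm3.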

[2] = test system: athymic nude mice without tumors; assay: Metabolism study; conditions: ~10 MBq via tail vein, n = 3, radio-HPLC
Outline: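 Tumour-free athymic nude mice (n = 3), ~10 MBq radiotracer i.v. Urine (manual void): mixed 1:1 with 50% acetonitrile, spun at 8,000 rpm, supernatant 0.20 µm-filtered. Feces: homogenised, suspended in 20% acetonitrile, vortexed ~5 min, spun, filtered. Filtrates analysed by C18 HPLC at 2.5 mL/min on a 0.05% TFA water/acetonitrile gradient (10% to 30% B over 20 min).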

[3] = test system: athymic nude mice bearing U87MG human glioma xenografts; assay: Biodistribution in athymic nude mice bearing U87MG glioma xenografts; conditions: average ± SD; for Brain uptake / Eyes uptake / Heart uptake / Intestine uptake / Kidney uptake / Liver uptake / Lungs uptake / Muscle uptake / Spleen uptake / Blood uptake / Tumor uptake: tail vein ~0.1 MBq; for Blood uptake: γ-counting; for Tumor uptake: U87MG glioma xenograft
Outline: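 Tumour model: female athymic nu/nu mice, 4–5 weeks old, inoculated s.c. in the shoulder flank with 5 × 10^6 U87MG cells and used 4 weeks later (tumours 0.1–0.5 g; mice 20–25 g). Dosing: ~0.1 MBq radiotracer (~2 ng conjugate) in filtered saline. Groups of 5–8 killed at 5, 30, 60 and 120 min by pentobarbital overdose. Blood and organs washed, blotted, weighed and γ-counted as %ID/g.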

[4] = test system: athymic nude mice bearing U87MG glioma xenografts; conditions: 60 min p.i.
[5] = co-injection of excess RGD2 (350 µg/mouse or 14 mg/kg), n = 6

**Q.** What does the source list for “[^99mTc(HYNIC-Galacto-RGD2)(tricine)(TPPTS)] (bicyclic or more) [^99mTc-Galacto-RGD2]”?
**A.** Tumor uptake on the basis of SPECT quantification [1]: ~ 8.5 %ID/cm^3; Remained intact in the feces ([2]; feces at 2 h p.i.): More than 90%; Metabolites in the urine ([2]; urine at 30 min and 120 min p.i.): no metabolites detected; Tumor/Blood ratio ([3]; 5 min p.i., n = 5): 9.43 ± 1.19; Tumor/Kidney ratio ([3]; 5 min p.i., n = 5): 0.52 ± 0.14; Tumor/Liver ratio ([3]; 5 min p.i., n = 5): 2.66 ± 0.51; Tumor/Lung ratio ([3]; 5 min p.i., n = 5): 1.90 ± 0.21; Tumor/Muscle ratio ([3]; 5 min p.i., n = 5): 3.98 ± 0.75; Brain uptake ([3]; 5 min p.i., n = 5): 0.41 ± 0.10 %ID/g; Eyes uptake ([3]; 5 min p.i., n = 5): 1.54 ± 0.49 %ID/g; Heart uptake ([3]; 5 min p.i., n = 5): 2.36 ± 0.29 %ID/g; Intestine uptake ([3]; 5 min p.i., n = 5): 3.78 ± 0.52 %ID/g; Kidney uptake ([3]; 5 min p.i., n = 5): 18.75 ± 2.79 %ID/g; Liver uptake ([3]; 5 min p.i., n = 5): 4.00 ±1.10 %ID/g; Lungs uptake ([3]; 5 min p.i., n = 5): 5.41 ± 0.58 %ID/g; Muscle uptake ([3]; 5 min p.i., n = 5): 2.73 ± 0.89 %ID/g; Spleen uptake ([3]; 5 min p.i., n = 5): 2.97 ± 0.43 %ID/g; Blood uptake ([3]; 5 min p.i., n = 5): 1.10 ± 0.16 %ID/g; Tumor/Blood ratio ([3]; 30 min p.i., n = 5): 9.65 ± 2.03; Tumor/Kidney ratio ([3]; 30 min p.i., n = 5): 0.61 ±0.12; Tumor/Liver ratio ([3]; 30 min p.i., n = 5): 3.25 ± 0.85; Tumor/Lung ratio ([3]; 30 min p.i., n = 5): 2.19 ± 0.75; Tumor/Muscle ratio ([3]; 30 min p.i., n = 5): 7.97 ± 2.53; Brain uptake ([3]; 30 min p.i., n = 5): 0.22 ± 0.06 %ID/g; Eyes uptake ([3]; 30 min p.i., n = 5): 1.20 ± 0.50 %ID/g; Heart uptake ([3]; 30 min p.i., n = 5): 1.65 ± 1.10 %ID/g; Intestine uptake ([3]; 30 min p.i., n = 5): 4.24 ± 1.54 %ID/g; Kidney uptake ([3]; 30 min p.i., n = 5): 13.13 ± 4.75 %ID/g; Liver uptake ([3]; 30 min p.i., n = 5): 2.82 ± 1.25 %ID/g; Lungs uptake ([3]; 30 min p.i., n = 5): 4.24 ± 1.71 %ID/g; Muscle uptake ([3]; 30 min p.i., n = 5): 1.10 ± 0.25 %ID/g; Spleen uptake ([3]; 30 min p.i., n = 5): 2.53 ± 0.85 %ID/g; Blood uptake ([3]; 30 min p.i., n = 5): 0.92 ± 0.33 %ID/g; Tumor/Blood ratio ([3]; 60 min p.i., n = 8): 15.94 ± 8.85; Tumor/Kidney ratio ([3]; 60 min p.i., n = 8): 0.79 ±0.40; Tumor/Liver ratio ([3]; 60 min p.i., n = 8): 3.05 ± 1.69; Tumor/Lung ratio ([3]; 60 min p.i., n = 8): 2.73 ± 1.33; Tumor/Muscle ratio ([3]; 60 min p.i., n = 8): 9.40 ± 5.11; Brain uptake ([3]; 60 min p.i., n = 8): 0.35 ± 0.28 %ID/g; Eyes uptake ([3]; 60 min p.i., n = 8): 0.81 ± 0.39 %ID/g; Heart uptake ([3]; 60 min p.i., n = 8): 1.27 ± 0.61 %ID/g; Intestine uptake ([3]; 60 min p.i., n = 8): 5.45 ± 1.47 %ID/g; Kidney uptake ([3]; 60 min p.i., n = 8): 11.70 ± 4.06 %ID/g; Liver uptake ([3]; 60 min p.i., n = 8): 3.07 ± 2.14 %ID/g; Lungs uptake ([3]; 60 min p.i., n = 8): 2.93 ± 0.94 %ID/g; Muscle uptake ([3]; 60 min p.i., n = 8): 0.88 ± 0.34 %ID/g; Spleen uptake ([3]; 60 min p.i., n = 8): 1.99 ± 0.71 %ID/g; Blood uptake ([3]; 60 min p.i., n = 8): 0.56 ± 0.25 %ID/g; Tumor/Blood ratio ([3]; 120 min p.i., n = 8): 26.48 ± 8.71; Tumor/Kidney ratio ([3]; 120 min p.i., n = 8): 0.89 ±0.48; Tumor/Liver ratio ([3]; 120 min p.i., n = 8): 4.03 ± 2.04; Tumor/Lung ratio ([3]; 120 min p.i., n = 8): 4.38 ± 1.34; Tumor/Muscle ratio ([3]; 120 min p.i., n = 8): 12.91 ± 4.95; Brain uptake ([3]; 120 min p.i., n = 8): 0.14 ± 0.12 %ID/g; Eyes uptake ([3]; 120 min p.i., n = 8): 0.52 ± 0.15 %ID/g; Heart uptake ([3]; 120 min p.i., n = 8): 0.56 ± 0.08 %ID/g; Intestine uptake ([3]; 120 min p.i., n = 8): 3.37 ± 1.32 %ID/g; Kidney uptake ([3]; 120 min p.i., n = 8): 6.04 ± 1.92 %ID/g; Liver uptake ([3]; 120 min p.i., n = 8): 1.54 ±0.43 %ID/g; Lungs uptake ([3]; 120 min p.i., n = 8): 1.31 ± 0.23 %ID/g; Muscle uptake ([3]; 120 min p.i., n = 8): 0.47 ± 0.12 %ID/g; Spleen uptake ([3]; 120 min p.i., n = 8): 1.46 ± 0.26 %ID/g; Blood uptake ([3]; 120 min p.i., n = 8): 0.22 ± 0.03 %ID/g; Tumor uptake ([3]; 5 min p.i., n = 5): 10.30 ± 1.67 %ID/g; Tumor uptake ([3]; 30 min p.i., n = 5): 8.37 ± 2.13 %ID/g; Tumor uptake ([3]; 60 min p.i., n = 8): 6.86 ± 1.33 %ID/g; Tumor uptake ([3]; 120 min p.i., n = 8): 5.61 ± 1.52 %ID/g; Intestine uptake in the presence of RGD2 [4, 5]: 1.82 ± 0.86 %ID/g; Lungs uptake in the presence of RGD2 [4, 5]: 1.52 ± 0.27 %ID/g; Spleen uptake in the presence of RGD2 [4, 5]: 0.65 ± 0.07 %ID/g; Tumor uptake with RGD2 ([4]; co-injection of excess RGD2 (350 µg/mouse or 14 mg/kg), n = 6, average ± SD): 1.48 ± 0.42 %ID/g; Reduction of liver uptake by co-injected excess RGD2 ([4]; of its origin value): 50%; Reduction of lung uptake by co-injected excess RGD2 ([4]; of its origin value): 50%

From PMC3946497 (Molecular pharmaceutics, 2013)
